{"source": "ChEMBL document CHEMBL4513216", "about": "“Probing the Open Global Health Chemical Diversity Library for Multistage-Active Starting Points for Next-Generation Antimalarials” (ACS Infect Dis, 2020)"}
{"test": "Toxicity liver stage against HepG2, at 10uM", "assay_type": "cell-based", "parameters": "test concentration 10 uM, cell line HepG2-A16-CD81EGFP", "details": "human, HepG2-A16-CD81EGFP cells; read-out: INHIBITION", "how_it_was_run": "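Uninfected HepG2-A16-CD81EGFP cells, 3 × 10^3 per well, 1536-well, plated on prespotted compound at 10 μM final, parasite-free screening media added to match infected plates; puromycin 10 μM positive, DMSO 0.5% negative; run in parallel with 48 h PbLuc assay at 37 °C, 5% CO2; viability by CellTiter-Glo luminescence, normalized to controls.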", "units": {"cytotoxicity at 10 µM": "%"}}
{"smiles": "COCC(=O)NC1CCCN(c2ccc(C)cc2)C1=O", "note": "(stereo unspecified)", "cytotoxicity at 10 µM": -0.82}
{"smiles": "COCCN1C[C@@H]2CC[C@H]1CN(C(=O)CCc1n[nH]c(C)c1C)C2", "cytotoxicity at 10 µM": -8.92}
{"smiles": "COc1ccnc(NC(=O)c2ccsc2)c1", "cytotoxicity at 10 µM": -0.747}
{"smiles": "O=C(C1CCC2(CCN(c3ncccn3)CC2)CO1)N1CCCC1", "note": "(stereo unspecified)", "cytotoxicity at 10 µM": 5.59}
{"smiles": "Cc1nsc(NC(=O)N2CCC(C(C)(C)O)CC2)n1", "cytotoxicity at 10 µM": 17.5}
{"smiles": "Cc1csc(N(C)C(=O)C2CC(=O)N(c3ccccc3F)C2)n1", "note": "(stereo unspecified)", "cytotoxicity at 10 µM": 9.95}
{"smiles": "Cc1cnc(C(=O)N2CCCn3c(nc(CN(C)C)cc3=O)C2)cn1", "cytotoxicity at 10 µM": -5.93}
{"smiles": "c1ccc(CCCN2CCCC(Nc3cnc4ccccc4n3)C2)cc1", "note": "(stereo unspecified)", "cytotoxicity at 10 µM": 1.34}
{"smiles": "Cc1ccc(CNC(=O)CC2C(=O)NCCN2Cc2ccccc2C)s1", "note": "(stereo unspecified)", "cytotoxicity at 10 µM": -7.98}
{"smiles": "O=C(COc1cccc(F)c1)N1C[C@@H](O)[C@H](N2CCCC2)C1", "cytotoxicity at 10 µM": -4.22}
{"smiles": "Cc1noc(C)c1CNCc1nn(-c2ccccc2)c2c1CCC2", "cytotoxicity at 10 µM": 1.83}
{"smiles": "CS(=O)(=O)N[C@@H]1CN(C(=O)c2cc3ccccc3s2)C[C@H]1O", "cytotoxicity at 10 µM": -0.378}
{"smiles": "Cc1cnn(CC2CN(Cc3ccccn3)CCO2)c1", "note": "(stereo unspecified)", "cytotoxicity at 10 µM": -2.84}
{"smiles": "C1CCC(c2nnc3sc(C4CCOC4)nn23)C1", "note": "(stereo unspecified)", "cytotoxicity at 10 µM": -2.16}
{"smiles": "O=C(C[C@@H]1COC[C@H]2CN(C3CCCC3)C[C@@H]12)NCc1cccnc1", "cytotoxicity at 10 µM": 6.84}
{"smiles": "COc1cccc(OCCc2cncc(C(N)=O)c2)c1", "cytotoxicity at 10 µM": -135}
{"smiles": "Cc1noc2nc(C3CCCN(Cc4ccncc4)C3)cc(C(F)F)c12", "note": "(stereo unspecified)", "cytotoxicity at 10 µM": -16.7}
{"smiles": "CC(Cn1cccn1)NCCS(=O)(=O)c1ccc(Cl)cc1", "note": "(stereo unspecified)", "cytotoxicity at 10 µM": -6.19}
{"smiles": "Cc1ccc([C@@H]2CN(S(=O)(=O)c3cccs3)C[C@H]2N(C)C)cc1", "cytotoxicity at 10 µM": -3.12}
{"smiles": "COCC(=O)N1C[C@@H]2COC[C@]2(COC)C1", "cytotoxicity at 10 µM": 5.44}
{"smiles": "O=C(C1CC(F)(F)C1)N1C[C@@H]2CN(Cc3ccsc3)CCO[C@@H]2C1", "cytotoxicity at 10 µM": -93.5}
{"smiles": "Cc1nc(CNC(=O)NC2CCN(c3ncccn3)CC2)cs1", "cytotoxicity at 10 µM": -141}
{"smiles": "c1cnc(N2CCC3(CC2)CC(NCC2CC2)c2ccccc23)nc1", "note": "(stereo unspecified)", "cytotoxicity at 10 µM": 22.4}
{"smiles": "O=C(N1CCCO1)[C@@]12CCO[C@@H]1CCN(Cc1ccccc1)C2", "cytotoxicity at 10 µM": -13.6}
{"smiles": "CSCCNC(=O)c1coc(COc2ccc(F)cc2)n1", "cytotoxicity at 10 µM": 1.75}
{"smiles": "Cc1cc(N2CCOC(c3ccncn3)C2)ncn1", "note": "(stereo unspecified)", "cytotoxicity at 10 µM": 2.91}
{"smiles": "O=C1COc2ccc(Br)cc2CN1CC1CC1", "cytotoxicity at 10 µM": -3.46}
{"smiles": "Cc1cnn(CC2CCCN2C(=O)c2nccnc2N)c1", "note": "(stereo unspecified)", "cytotoxicity at 10 µM": -27.6}
{"smiles": "CC1CN(Cc2ccccc2Cn2cccn2)CCN1C", "note": "(stereo unspecified)", "cytotoxicity at 10 µM": -132}
{"smiles": "Cc1c(F)cc(C(=O)O)cc1S(=O)(=O)Nc1ccc(C#N)cc1", "cytotoxicity at 10 µM": -6.04}
{"smiles": "CCN(CCN1CCOCC1)C(=O)c1cccnc1", "cytotoxicity at 10 µM": 7.42}
{"smiles": "COCCNC(=O)Cn1cc(OCc2ccccc2F)c(=O)cc1CO", "cytotoxicity at 10 µM": -173}
{"smiles": "CCc1nn(-c2cc(Oc3cc(C)ccc3C)ncn2)c(N)c1C#N", "cytotoxicity at 10 µM": 12.9}
{"smiles": "c1ccc(OCCNC2=NCCCN2)cc1", "cytotoxicity at 10 µM": -2.34}
{"smiles": "CCC1CN(C(=O)c2ccc(O)c(C)c2)CCN1C(C)C", "note": "(stereo unspecified)", "cytotoxicity at 10 µM": 1.68}
{"smiles": "CNC(=O)NCC1CCC2(CCN(C(=O)c3ccccc3)CC2)CO1", "note": "(stereo unspecified)", "cytotoxicity at 10 µM": -97.2}
{"smiles": "Cc1cc(C(=O)NC2(c3cccc(F)c3)CCOCC2)no1", "cytotoxicity at 10 µM": 1.42}
{"smiles": "Cc1nn(-c2cc(Cl)cc(Cl)c2)c(C)c1CCC(=O)O", "cytotoxicity at 10 µM": 3.8}
{"smiles": "CN1C[C@@H](C(=O)N2CCOCC2)[C@@]2(CCc3ccccc3C(=O)N2)C1", "cytotoxicity at 10 µM": 9.87}
{"smiles": "c1cc2occc2c(N2CCCC(c3nncn3C3CC3)C2)n1", "note": "(stereo unspecified)", "cytotoxicity at 10 µM": 1.97}
{"smiles": "CC(=O)NCCCC(=O)NC1(c2ccc(Cl)c(Cl)c2)CC1", "cytotoxicity at 10 µM": -7.79}
{"smiles": "c1cc(N2CCCCC2)ccc1-c1noc(CN2CCOCC2)n1", "cytotoxicity at 10 µM": -1.59}
{"smiles": "Cc1cnc(N2CCc3onc(COc4cccnc4)c3C2)nc1", "cytotoxicity at 10 µM": -111}
{"smiles": "COc1ccc(-c2n[nH]cc2CNC2CCN(C3CC3)CC2)cc1", "cytotoxicity at 10 µM": 1.75}
{"smiles": "COc1cccc(CN2CCC3(CC2)CCN(c2ncccn2)C3)c1", "cytotoxicity at 10 µM": -7.46}
{"smiles": "Cc1cc(C)n(-c2ccc(CNCc3ccc(OC(C)C)cc3)cn2)n1", "cytotoxicity at 10 µM": -6.95}
{"smiles": "CNc1cc(C2CN(Cc3csc(C)n3)CCO2)nc(C)n1", "note": "(stereo unspecified)", "cytotoxicity at 10 µM": -1.6}
{"smiles": "CCn1cc2c(n1)CN(Cc1cnn(C)c1)CC2COCC1CC1", "note": "(stereo unspecified)", "cytotoxicity at 10 µM": -80.4}
{"smiles": "Cc1oncc1C(=O)N[C@@H]1CN(c2ncccn2)C[C@@H]2CCCO[C@@H]21", "cytotoxicity at 10 µM": 6.21}
{"smiles": "COc1ccc2c3c1CN(C(C)=O)CC3=CC(C)(C)CO2", "cytotoxicity at 10 µM": 10.1}
{"smiles": "Cc1ccc(C)c(CS(=O)(=O)CC(=O)NCCCOC(C)C)c1", "cytotoxicity at 10 µM": -2.51}
{"smiles": "O=C(c1ccoc1)N1CCc2c(COCC3CC3)cncc2C1", "cytotoxicity at 10 µM": -76.9}
{"smiles": "COc1ccc(F)cc1C[S+]([O-])CC(=O)NCc1ccccc1C", "note": "(stereo unspecified)", "cytotoxicity at 10 µM": -0.907}
{"smiles": "Cc1ccc([C@@H]2CN(C(=O)c3cc[nH]c3)C[C@H]2NC(=O)C2CC2)cc1", "cytotoxicity at 10 µM": -7.59}
{"smiles": "Cc1cnn(CCNCc2ccc(OCc3ccncc3)cc2)c1", "cytotoxicity at 10 µM": -2.99}
{"smiles": "CN(C)c1ccccc1C(=O)N1C[C@@H](CN2CCOCC2)[C@@H](CO)C1", "cytotoxicity at 10 µM": -4.09}
{"smiles": "CCN1CCC(NC(=O)CN2CCCCC2Cn2cncn2)CC1", "note": "(stereo unspecified)", "cytotoxicity at 10 µM": 3.27}
{"smiles": "O=C(CC1=CCCCC1)NCCc1csc(N2CCCC2)n1", "cytotoxicity at 10 µM": -7.63}
{"smiles": "Cc1cccc(NS(=O)(=O)c2cc(C(=O)O)oc2C)c1Cl", "cytotoxicity at 10 µM": -14.6}
{"smiles": "Cc1nnsc1C(=O)N1CCCCC1c1cc2nc(C)c(C)c(O)n2n1", "note": "(stereo unspecified)", "cytotoxicity at 10 µM": -5.93}
{"smiles": "Cc1cccc(S(=O)(=O)N2C[C@@H]3C[C@H](C(=O)NCC(C)C)[C@H](C2)O3)c1", "cytotoxicity at 10 µM": 6.53}
{"smiles": "COc1ccc(C(=O)N2CCCC2c2noc(C(C)C)n2)nn1", "note": "(stereo unspecified)", "cytotoxicity at 10 µM": -4.01}
{"smiles": "CCN1CC2(CCC1=O)CCN(Cc1cccc(OC(F)F)c1)CC2", "cytotoxicity at 10 µM": -16.5}
{"smiles": "CCc1nnc(CN(C)c2nccc(N3CCCC(O)C3)n2)o1", "note": "(stereo unspecified)", "cytotoxicity at 10 µM": -4.68}
{"smiles": "CC(C)n1cnnc1CN(C)CC1CCCNC1", "note": "(stereo unspecified)", "cytotoxicity at 10 µM": 3.05}
{"smiles": "CC(C)CN1CC(O)CN(S(=O)(=O)c2ccc(F)cc2)CC1=O", "note": "(stereo unspecified)", "cytotoxicity at 10 µM": 2.99}
{"smiles": "c1ccc(-c2ccc(C3CNCCO3)nc2)cc1", "note": "(stereo unspecified)", "cytotoxicity at 10 µM": 2.36}
{"smiles": "Cn1c(C(=O)N2CCC(C(=O)N3CCCC3)CC2)c(Cl)c2ccccc21", "cytotoxicity at 10 µM": 3.12}
{"smiles": "CC(C)C(=O)NCc1cc(Br)ccc1F", "cytotoxicity at 10 µM": -3.98}
{"smiles": "Cc1ccc(F)c(OC2CCCN(c3cnn(C)c3)C2=O)c1", "note": "(stereo unspecified)", "cytotoxicity at 10 µM": -6.43}
{"smiles": "CCCc1noc(CN2CCCC2c2c(C)nn(C)c2OC)n1", "note": "(stereo unspecified)", "cytotoxicity at 10 µM": 9.94}
{"smiles": "Cc1cc(CN2CCC(C3CCN(CCc4ccccc4)C3)CC2)[nH]n1", "note": "(stereo unspecified)", "cytotoxicity at 10 µM": 7.19}
{"smiles": "CCS(=O)(=O)N1CC(=O)N(CCCc2ccccc2)CC(O)C1", "note": "(stereo unspecified)", "cytotoxicity at 10 µM": -5.64}
{"smiles": "Cc1cc(CC2COCCN(CCc3ccccc3)C2)ncn1", "note": "(stereo unspecified)", "cytotoxicity at 10 µM": 2.04}
{"smiles": "O=C(c1ccc(-n2cnnc2)cc1Cl)N1CCCC(O)(CO)CC1", "note": "(stereo unspecified)", "cytotoxicity at 10 µM": -3.59}
{"smiles": "COc1ccccc1OCCNC(=O)N1CCC(n2cncn2)CC1", "cytotoxicity at 10 µM": 1.67}
{"smiles": "Cc1noc([C@H]2COC[C@H]3CN(C(=O)Cc4ccsc4)C[C@H]32)n1", "cytotoxicity at 10 µM": -3.26}
{"smiles": "O=C(c1cccc2cn[nH]c12)N1CCCC1c1noc(C2CC2)n1", "note": "(stereo unspecified)", "cytotoxicity at 10 µM": -16.8}
{"smiles": "COc1c(C2CCCN2CC(=O)Nc2ccncc2)c(C)nn1C", "note": "(stereo unspecified)", "cytotoxicity at 10 µM": -12.7}
{"smiles": "Cc1noc(C)c1CN(C)C(=O)NC(C)c1cccs1", "note": "(stereo unspecified)", "cytotoxicity at 10 µM": 1.41}
{"smiles": "Cc1ccc(N2C[C@@H]3CCCO[C@@H]3[C@H](N3CCCC3)C2)nn1", "cytotoxicity at 10 µM": 2.96}
